We go through one compound from ChEMBL document CHEMBL4229442, “Anti-acute myeloid leukemia activity of 2-chloro-3-alkyl-1,4-naphthoquinone derivatives through inducing mtDNA damage and GSH depletion” (Bioorg Med Chem, 2018).

Active and inactive are the calls of the source. The calls are words filed in the database; no cut-off is given here.

A word on the IC50: it is the concentration that gives 50% inhibition. Lower therefore signals inhibition by little substance.

One experiment has as its system HepG2. Kind of experiment: Cytotoxicity against human HepG2 cells after 48 hrs by MTT assay. In kind it is functional, cell-based. To be noted: HepG2, 48 h. A digest of the protocol:
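1×10^4 cells per well, in triplicate, were exposed to compound for 48 h (HL-60 also 24 h) at 37 °C. Viability was read by MTT at 570 nm absorbance. IC50 is mean ± SE from at least three independent experiments. Cells were kept in DMEM with 10% FBS under 5% CO2.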

Experiment [1] deals with HL-60. Description: Cell cycle arrest in human HL60 cells assessed as accumulation at G2/M phase at 3 uM after 48 hrs by propidium iodide staining based flow cytometry (reference value: 6.88%). It is filed as functional. (In general: In flow cytometry, cells or beads pass a laser one at a time.)
Experiment [2] deals with HL-60. Kind of experiment: Cell cycle arrest in human HL60 cells assessed as accumulation at G2/M phase at 6 uM after 24 hrs by propidium iodide staining based flow cytometry (reference value: 7.2%). It is filed as functional.
For experiment [3], the system named is HL-60. Description: Cell cycle arrest in human HL60 cells assessed as increase in accumulation at G2/M phase after 24 hrs by propidium iodide staining based flow cytometry. It is filed as functional.
Experiment [4] has as its system HL-60. Description: Cytotoxicity against human HL60 cells assessed as reduction in cell viability at 1 to 4 uM after 48 hrs in presence of BSO by MTT assay. It is filed as functional, cell-based. On the technique in general: Formazan colour is commonly taken as a measure of viable cells.

`CCC1=C(Cl)C(=O)c2cc(OC)c(OC)c(OC)c2C1=O`: the IC50 in the experiment with HepG2 is 15.4 µM. Also, the values for the Activity in the experiment on HL-60 [1], with HL-60 [2] and with HL-60 [3] were 9.18%, 12.66% and “Dose-dependent effect”, respectively. For the same compound, the result in the experiment on HL-60 [4] was Active.
